Measurements: ChEMBL document CHEMBL1146838, “4-Hydroxy-3-methyl-6-phenylbenzofuran-2-carboxylic acid ethyl ester derivatives as potent anti-tumor agents” (Bioorg Med Chem Lett, 2004)
Values after ≈ are worked out from the molar mass of the structure shown.

System: WI-38 VA13
Test: Cytotoxicity against VA13 cell line; Expressed as effective concentration
Assay type: functional, cell-based
Settings: Homo sapiens
Procedure, shortened: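 Human tumorigenic VA13 cells grown in MEM-E with penicillin/streptomycin and 10% fetal calf serum, seeded at 1.5–3.0×10³ cells/well, cultured 2–3 days. Compounds in DMSO (final <0.5%) added for 24 h, then washed out and cells cultured a further 3 days in fresh medium. XTT with phenazine methosulfate added for 2.5 h, OD450 read. Viability computed relative to untreated and cell-free blanks; EC50 taken from dose–response curve.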

SMILES | EC50 [mg/L]
Cc1c(C(=O)c2cncnc2)oc2cc(-c3ccccc3)cc(O)c12 | 0.7 (≈ 2.12 µM)
Cc1c(C(=O)c2cccc(C(F)(F)F)c2)oc2cc(-c3ccccc3)cc(O)c12 | > 4
COc1ccc(OC)c(C(=O)c2oc3cc(-c4ccccc4)cc(O)c3c2C)c1 | 0.09 (≈ 0.232 µM)
Cc1c(C(=O)C(C)C)oc2cc(-c3ccccc3)cc(O)c12 | 0.41 (≈ 1.39 µM)
Cc1c(C(=O)OC(C)C)oc2cc(-c3ccccc3)cc(O)c12 | 0.06 (≈ 0.193 µM)
CC(=O)c1oc2cc(-c3ccccc3)cc(O)c2c1C | 0.08 (≈ 0.3 µM)
COc1ccc(CCOC(=O)c2oc3cc(-c4ccccc4)cc(O)c3c2C)cc1 | 0.02 (≈ 0.0497 µM)
Cc1c(C(=O)c2cccc(OC(C)C)c2)oc2cc(-c3ccccc3)cc(O)c12 | 0.35 (≈ 0.906 µM)
COc1ccc(C(=O)c2oc3cc(-c4ccccc4)cc(O)c3c2C)cc1OC | 0.45 (≈ 1.16 µM)
Cc1c(C(=O)Cc2ccccc2)oc2cc(-c3ccccc3)cc(O)c12 | > 4
Cc1c(C(=O)c2ccc(F)c(F)c2)oc2cc(-c3ccccc3)cc(O)c12 | 0.4 (≈ 1.1 µM)
Cc1c(C(=O)C2CCCCC2)oc2cc(-c3ccccc3)cc(O)c12 | 0.45 (≈ 1.35 µM)
COc1ccccc1C(=O)c1oc2cc(-c3ccccc3)cc(O)c2c1C | 0.09 (≈ 0.251 µM)
COc1cc(C(F)(F)F)ccc1C(=O)c1oc2cc(-c3ccccc3)cc(O)c2c1C | 0.26 (≈ 0.61 µM)
CCCC(=O)c1oc2cc(-c3ccccc3)cc(O)c2c1C | 0.59 (≈ 2 µM)
Cc1ncsc1CCOC(=O)c1oc2cc(-c3ccccc3)cc(O)c2c1C | 0.055 (≈ 0.14 µM)
Cc1c(C(=O)c2ccc(N(C)C)cc2)oc2cc(-c3ccccc3)cc(O)c12 | > 4
Cc1c(C(=O)NCCc2ccccn2)oc2cc(-c3ccccc3)cc(O)c12 | 1.5 (≈ 4.03 µM)
Cc1c(C(=O)c2ccccc2-c2ccccc2)oc2cc(-c3ccccc3)cc(O)c12 | 0.1 (≈ 0.247 µM)
Cc1c(C(=O)CCc2ccccc2)oc2cc(-c3ccccc3)cc(O)c12 | > 4

SMILES | EC50 [mg/L]
Cc1c(C(=O)c2ccccc2)oc2cc(-c3ccccc3)cc(O)c12 | 0.6 (≈ 1.83 µM)
CCCCC(=O)c1oc2cc(-c3ccccc3)cc(O)c2c1C | 2 (≈ 6.49 µM)
COc1ccc(CCOC(=O)c2oc3cc(-c4ccccc4)cc(O)c3c2C)cc1OC | 0.021 (≈ 0.0486 µM)
COc1ccc(C(=O)c2oc3cc(-c4ccccc4)cc(O)c3c2C)c(OC)c1 | 0.04 (≈ 0.103 µM)
CCc1ccc(C(=O)c2oc3cc(-c4ccccc4)cc(O)c3c2C)cc1 | > 4
Cc1c(C(=O)c2nccs2)oc2cc(-c3ccccc3)cc(O)c12 | 0.4 (≈ 1.19 µM)
CCOC(=O)c1oc2cc(-c3ccccc3)cc(O)c2c1C | 0.04 (≈ 0.135 µM)
COCc1ccccc1C(=O)c1oc2cc(-c3ccccc3)cc(O)c2c1C | 0.1 (≈ 0.269 µM)
Cc1c(C(=O)O)oc2cc(-c3ccccc3)cc(O)c12 | > 4
Cc1c(C(=O)c2cccc(CN(C)C)c2)oc2cc(-c3ccccc3)cc(O)c12 | 0.09 (≈ 0.233 µM)
CCC(=O)c1oc2cc(-c3ccccc3)cc(O)c2c1C | 0.27 (≈ 0.963 µM)
Cc1c(C(=O)C(C)(C)C)oc2cc(-c3ccccc3)cc(O)c12 | 0.41 (≈ 1.33 µM)
COc1ccc(C(=O)c2oc3cc(-c4ccccc4)cc(O)c3c2C)c(C(F)(F)F)c1 | 0.4 (≈ 0.938 µM)
Cc1c(C(=O)c2ccc(CN(C)C)cc2)oc2cc(-c3ccccc3)cc(O)c12 | > 4
Cc1c(C(=O)c2cnc3ccccc3c2)oc2cc(-c3ccccc3)cc(O)c12 | > 4
Cc1c(C(=O)c2ccc(Oc3ccccc3)cc2)oc2cc(-c3ccccc3)cc(O)c12 | > 4
Cc1c(C(=O)c2cccs2)oc2cc(-c3ccccc3)cc(O)c12 | 2 (≈ 5.98 µM)
COc1ccc(C(=O)c2oc3cc(-c4ccccc4)cc(O)c3c2C)cc1 | 0.28 (≈ 0.781 µM)
Cc1c(C(=O)c2ccccn2)oc2cc(-c3ccccc3)cc(O)c12 | 0.6 (≈ 1.82 µM)
